For 7 compounds, ED50, Ki and Loss results are on record in ChEMBL document CHEMBL1124459, “Activity of aromatic substituted phenylpiperazines lacking affinity for dopamine binding sites in a preclinical test of antipsychotic efficacy” (J Med Chem, 1989).

Assay [1] relates to Rattus norvegicus. Description: (§1) Effective dose in blocking conditioned avoidance responding (CAR) in the rat when administered intraperitoneally. It is filed as functional. The following applies: ip. An outline of the steps:
(§2)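 Rats trained on a discrete-trial single-lever conditioned avoidance task, dosed ip and tested at the time of peak effect. Each dose was given to 6–12 rats. CAR reduction and loss of escape responding were recorded.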

For assay [2], the target named is T1, 5-hydroxytryptamine receptor 1B (Rattus norvegicus, UniProt P28564). Description: Binding affinity determined in radioreceptor binding assay by using [3H]5-HT radioligand against 5-hydroxytryptamine 1B receptor. Summed up: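 Rat cortical tissue labelled with [3H]serotonin. The incubation medium included 8-OH-DPAT at 100 nM final. Run in duplicate, with one to five concentration–response curves per compound.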

The target in assay [3] is T2, Serotonin 2 (5-HT2) receptor (Rattus norvegicus, UniProt P30994+P08909+P14842). The assay can be described thus: Binding affinity in radioreceptor binding assay by using [3H]5-HT radioligand against 5-hydroxytryptamine 2 receptor. It is filed as protein assay.
Assay [4] concerns the target T3, D(1A) dopamine receptor (Rattus norvegicus, UniProt P18901). Description: Binding affinity at rat Dopamine receptor D1 by [3H]SCH-23390 displacement. Summed up: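 Rat striatal tissue suspended in 20 mM NaHepes without sucrose, at 250 volumes of the tissue weight. Labelled with [3H]SCH-23390 added as a 3 nM solution. Nonspecific binding set with unlabelled SCH-23390 added as a 30 μM solution. Incubated 20 min. Run in duplicate, with one to five concentration–response curves per compound.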

Assay [5] addresses T4, Adrenergic receptor alpha-1 (Rattus norvegicus, UniProt P15823+P23944+P43140).
T4 sequence (P15823 whole entry): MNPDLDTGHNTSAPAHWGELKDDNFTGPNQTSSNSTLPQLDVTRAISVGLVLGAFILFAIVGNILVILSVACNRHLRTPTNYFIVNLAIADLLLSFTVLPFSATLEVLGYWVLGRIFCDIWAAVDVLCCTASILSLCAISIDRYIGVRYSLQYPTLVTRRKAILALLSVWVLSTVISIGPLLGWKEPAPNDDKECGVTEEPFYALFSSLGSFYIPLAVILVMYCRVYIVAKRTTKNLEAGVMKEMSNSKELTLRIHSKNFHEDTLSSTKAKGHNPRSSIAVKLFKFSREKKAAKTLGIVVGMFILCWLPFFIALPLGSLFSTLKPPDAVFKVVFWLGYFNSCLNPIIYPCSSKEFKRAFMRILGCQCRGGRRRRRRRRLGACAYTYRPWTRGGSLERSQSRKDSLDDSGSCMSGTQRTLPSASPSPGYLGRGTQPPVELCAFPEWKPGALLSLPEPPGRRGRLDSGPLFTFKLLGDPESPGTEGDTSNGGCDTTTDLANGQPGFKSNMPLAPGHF
T4 sequence (P23944 whole entry): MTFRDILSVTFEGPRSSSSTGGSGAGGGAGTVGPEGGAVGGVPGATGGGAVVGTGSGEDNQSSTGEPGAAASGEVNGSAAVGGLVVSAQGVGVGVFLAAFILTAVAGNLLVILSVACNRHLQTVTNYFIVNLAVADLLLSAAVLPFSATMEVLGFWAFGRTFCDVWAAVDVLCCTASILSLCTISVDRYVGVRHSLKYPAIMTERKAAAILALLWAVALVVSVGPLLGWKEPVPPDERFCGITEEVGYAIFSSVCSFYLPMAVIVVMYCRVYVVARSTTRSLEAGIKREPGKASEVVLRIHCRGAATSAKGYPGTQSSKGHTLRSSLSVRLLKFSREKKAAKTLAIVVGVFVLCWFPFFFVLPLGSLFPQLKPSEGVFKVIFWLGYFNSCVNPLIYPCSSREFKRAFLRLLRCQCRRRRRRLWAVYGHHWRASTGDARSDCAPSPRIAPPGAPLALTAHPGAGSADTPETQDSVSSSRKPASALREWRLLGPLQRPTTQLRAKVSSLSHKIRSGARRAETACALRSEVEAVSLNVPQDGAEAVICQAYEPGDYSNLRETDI
T4 sequence (P43140 whole entry): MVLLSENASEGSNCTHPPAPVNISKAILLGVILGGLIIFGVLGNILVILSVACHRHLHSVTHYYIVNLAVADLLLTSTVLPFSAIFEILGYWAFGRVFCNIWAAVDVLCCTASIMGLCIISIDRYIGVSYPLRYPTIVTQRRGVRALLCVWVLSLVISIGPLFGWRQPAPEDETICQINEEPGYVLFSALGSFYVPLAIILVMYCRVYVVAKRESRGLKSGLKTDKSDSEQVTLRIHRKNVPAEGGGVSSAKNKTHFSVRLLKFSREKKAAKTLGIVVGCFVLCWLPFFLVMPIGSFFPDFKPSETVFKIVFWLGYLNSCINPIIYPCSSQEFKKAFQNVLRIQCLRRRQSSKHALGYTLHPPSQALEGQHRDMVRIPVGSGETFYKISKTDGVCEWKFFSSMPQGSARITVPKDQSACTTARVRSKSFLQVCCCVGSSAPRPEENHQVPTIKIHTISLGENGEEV
The assay can be described thus: Binding affinity against rat Alpha-1 adrenergic receptor. The assay is classed as protein assay.

Assay [6] addresses T5, Serotonin 1 (5-HT1) receptor (Rattus norvegicus, UniProt P28564+P30940+P19327+P28565). The assay can be described thus: Binding affinity in radioreceptor binding assay by using [3H]5-HT radioligand against 5-hydroxytryptamine 1 receptor. It is filed as protein assay.
Assay [7] deals with T6, 5-hydroxytryptamine receptor 1A (Rattus norvegicus, UniProt P19327).
T6 sequence (P19327 whole entry): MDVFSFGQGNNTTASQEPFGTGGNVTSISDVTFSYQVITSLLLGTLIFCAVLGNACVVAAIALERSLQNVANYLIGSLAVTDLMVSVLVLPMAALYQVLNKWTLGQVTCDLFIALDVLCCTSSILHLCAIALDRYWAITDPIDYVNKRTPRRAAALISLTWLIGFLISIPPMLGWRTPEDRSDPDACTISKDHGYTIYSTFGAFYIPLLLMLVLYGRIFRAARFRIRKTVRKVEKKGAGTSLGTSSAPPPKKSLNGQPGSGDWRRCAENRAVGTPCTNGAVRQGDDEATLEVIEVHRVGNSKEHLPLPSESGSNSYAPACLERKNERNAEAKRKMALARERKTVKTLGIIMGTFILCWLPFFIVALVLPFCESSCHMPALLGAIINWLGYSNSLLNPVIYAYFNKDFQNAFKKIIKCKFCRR

The target of assay [8] is T7, D(2) dopamine receptor (Rattus norvegicus, UniProt P61169). Description: Binding affinity against rat Dopamine receptor D2.
Assay [9] has as its target T6, 5-hydroxytryptamine receptor 1A. The assay can be described thus: Binding affinity in radioreceptor binding assay by using [3H]5-HT radioligand against 5-hydroxytryptamine 1A receptor.
The species named for assay [10] is Rattus norvegicus. Description: (§3) The percent loss of escape responding was determined for the estimated effective dose 50 values for CAR block. The assay is classed as functional.
For assay [11], the target named is T7, D(2) dopamine receptor. Description: Binding affinity in radioreceptor binding assay by using [3H]5-HT radioligand against Dopamine receptor D2.
In assay [12] the target is T3, D(1A) dopamine receptor. Description: Binding affinity in radioreceptor binding assay by using [3H]5-HT radioligand against Dopamine receptor D1.
Assay [13] deals with T1, 5-hydroxytryptamine receptor 1B. The assay can be described thus: Binding affinity in radioreceptor binding assay by using [3H]5-HT radioligand against 5-hydroxytryptamine 1B receptor. Summed up: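 Rat cortical membranes; [3H]serotonin as ligand, as in the 5-HT-1 assay, with 8-OH-DPAT added at 100 nM final to the incubation medium; assays run in duplicate; one to five concentration-response curves per compound.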

Assay [14] concerns the target T2, Serotonin 2 (5-HT2) receptor. Description: Binding affinity at rat 5-hydroxytryptamine 2 receptor by [3H]ketanserin displacement. It is filed as protein assay.
Assay [15] deals with T1, 5-hydroxytryptamine receptor 1B. Description: Binding affinity at rat 5-hydroxytryptamine 1B receptor by [3H]5-HT displacement.
For assay [16], the target named is T5, Serotonin 1 (5-HT1) receptor. The assay can be described thus: Binding affinity determined in radioreceptor binding assay by using [3H]5-HT radioligand against 5-hydroxytryptamine 1 receptor. The assay is classed as protein assay.
For assay [17], the species on record is Rattus norvegicus. The assay is described as §3. The assay is classed as functional. Summed up: as §2
The source holds these as a separate data set.

Assay [18] deals with T3, D(1A) dopamine receptor. The assay can be described thus: Activity in radioreceptor binding assay by using […] against Dopamine receptor D1.
The target of assay [19] is T2, Serotonin 2 (5-HT2) receptor. Description: Binding affinity determined in radioreceptor binding assay by using [3H]ketanserin radioligand against 5-hydroxytryptamine 2 receptor. It is filed as protein assay.
Assay [20] has as its system Rattus norvegicus. The description is as §1. The settings on record: ip.
Assay [21] has as its target T3, D(1A) dopamine receptor.
In assay [22] the target is T7, D(2) dopamine receptor. The assay can be described thus: Binding affinity determined in radioreceptor binding assay against dopamine receptor D2.

T1 sequence (P28564 whole entry): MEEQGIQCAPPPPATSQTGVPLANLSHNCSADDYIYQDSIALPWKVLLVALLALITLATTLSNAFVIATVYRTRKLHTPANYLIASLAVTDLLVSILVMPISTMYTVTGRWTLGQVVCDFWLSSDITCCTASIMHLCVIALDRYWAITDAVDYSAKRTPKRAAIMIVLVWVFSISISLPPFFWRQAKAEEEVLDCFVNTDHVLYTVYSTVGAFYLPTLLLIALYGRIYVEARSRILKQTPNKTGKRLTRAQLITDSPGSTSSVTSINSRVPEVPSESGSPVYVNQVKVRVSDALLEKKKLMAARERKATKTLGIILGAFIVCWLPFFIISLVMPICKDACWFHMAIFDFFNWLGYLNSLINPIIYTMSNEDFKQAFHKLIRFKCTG
T7 sequence (P61169 whole entry): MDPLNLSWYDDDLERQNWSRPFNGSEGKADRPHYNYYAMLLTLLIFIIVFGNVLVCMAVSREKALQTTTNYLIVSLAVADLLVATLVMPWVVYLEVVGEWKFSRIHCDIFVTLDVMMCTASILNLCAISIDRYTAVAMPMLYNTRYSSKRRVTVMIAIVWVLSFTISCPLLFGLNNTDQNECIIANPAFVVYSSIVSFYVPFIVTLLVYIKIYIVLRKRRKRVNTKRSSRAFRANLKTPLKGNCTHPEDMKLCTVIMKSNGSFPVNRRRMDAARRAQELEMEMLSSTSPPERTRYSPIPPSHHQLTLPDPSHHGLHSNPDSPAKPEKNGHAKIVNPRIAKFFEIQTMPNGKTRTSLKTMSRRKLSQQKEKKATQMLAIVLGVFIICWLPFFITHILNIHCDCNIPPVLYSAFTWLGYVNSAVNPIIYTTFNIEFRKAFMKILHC
T3 sequence (P18901 whole entry): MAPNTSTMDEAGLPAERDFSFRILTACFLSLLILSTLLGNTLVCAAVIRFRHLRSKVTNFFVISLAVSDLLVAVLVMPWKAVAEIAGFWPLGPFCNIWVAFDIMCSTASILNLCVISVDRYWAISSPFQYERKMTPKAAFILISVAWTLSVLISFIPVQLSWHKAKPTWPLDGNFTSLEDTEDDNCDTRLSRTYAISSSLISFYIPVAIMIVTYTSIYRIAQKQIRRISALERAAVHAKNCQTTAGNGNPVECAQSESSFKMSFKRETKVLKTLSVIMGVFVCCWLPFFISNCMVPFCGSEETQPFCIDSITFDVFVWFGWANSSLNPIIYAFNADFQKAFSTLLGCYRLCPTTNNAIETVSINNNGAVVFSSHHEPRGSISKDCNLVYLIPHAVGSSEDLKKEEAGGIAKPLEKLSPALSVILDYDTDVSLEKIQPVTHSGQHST

What is called ED50 is the midpoint of the dose-response relation. A high value points to a need for a large dose. One may read the Ki as the equilibrium dissociation constant of an inhibitor or competing ligand from its target. Higher therefore signals weaker binding. In the assay with Rattus norvegicus [1], `Oc1ccccc1N1CCNCC1` came in with an ED50 of 26.2 mg/kg. For the same compound, the Ki in assay [2] is 74.2 nM; in assay [3], more than 1000 nM; on D(1A) dopamine receptor [4] it was more than 1000 nM; in assay [5], 516 nM; in assay [6], 117 nM; in assay [7], 35.3 nM. Further, the Ki at D(2) dopamine receptor [8] is more than 1000 nM.

Turning to `FC(F)(F)c1cccc(N2CCNCC2)c1`, the Ki was 80.6 nM in [9]; 530 nM on D(2) dopamine receptor [11]; 31.1 nM in [3]; 337 nM in assay [5]; more than 1000 nM on D(1A) dopamine receptor [12]; 2.25 nM in assay [13]. For the same compound, the Loss in the assay listed under Rattus norvegicus [10] is recorded as 0.6%. The 50% effect level in the assay with Rattus norvegicus [1] (ED50) was put at a dose of 2.6 mg/kg.

As to `CC(C)c1ccccc1N1CCNCC1`, the Ki in assay [14] was 190 nM; in [15], 3.98 nM; in assay [16] it was 23.4 nM; in [5], 168 nM; at D(1A) dopamine receptor [18] it was more than 1000 nM; in [7], 12.5 nM. The compound also had a Ki at D(2) dopamine receptor [8] of 111 nM. Moreover, in the assay on Rattus norvegicus [1], the ED50 is 5.9 mg/kg. Besides, in the assay filed under Rattus norvegicus [17], the Loss is recorded as 0.1%.

Turning to `CCc1ccccc1N1CCNCC1`, the Ki is 124 nM in assay [14]; 8.2 nM in [15]; 17.1 nM in assay [16]; more than 1000 nM on D(1A) dopamine receptor [4]; 96 nM in assay [5]; 22.7 nM in [7]. Also, affinity on D(2) dopamine receptor [8] was put at a Ki of 449 nM. In addition, the ED50 in the assay with Rattus norvegicus [1] came to 6.8 mg/kg. In the assay listed under Rattus norvegicus [17], the Loss is 2.5%.

The compound `Cc1ccccc1N1CCNCC1` had an ED50 with Rattus norvegicus [1] of more than 20 mg/kg. For the same compound, the Ki is 44.6 nM in assay [15]; 62.4 nM in [16]; more than 1000 nM at D(1A) dopamine receptor [4]; 108 nM in [5]; 558 nM in assay [19]; 27.4 nM in assay [7]. For the same compound, on D(2) dopamine receptor [8], the Ki was more than 1000 nM.

As to `Clc1ccccc1N1CCNCC1`, the Ki in assay [14] is more than 1000 nM; in assay [15] it was 11.7 nM; at D(1A) dopamine receptor [21] it was more than 1000 nM; on D(2) dopamine receptor [22], more than 1000 nM; in [7], 19.5 nM. Besides, the Loss in the assay listed under Rattus norvegicus [10] was 3.1%. Moreover, the ED50 in the assay with Rattus norvegicus [20] stood at 10.2 mg/kg.

`Clc1cncc(N2CCNCC2)n1` [MK-212]: the Ki in assay [14] is more than 1000 nM; in [15] it was 178 nM; in assay [16] it was 844 nM; on D(1A) dopamine receptor [4], more than 1000 nM; in assay [5], 913 nM; in assay [7] it was 202 nM. Moreover, the Ki on D(2) dopamine receptor [8] is more than 1000 nM. Besides, the Loss in the assay filed under Rattus norvegicus [10] is given as 19%. This compound also had an ED50 with Rattus norvegicus [1] of 2.8 mg/kg.
